One assay concerns P. falciparum strain Dd2. The assay is described as follows: SYBR Green I fluorescence antiplasmodial assay, Dd2. The class given is cell-based, Plasmodium falciparum.
The test system of assay [1] is HepG2 hepatocarcinoma cells. In words: MTS human cell cytotoxicity assay. The assay is classed as cell-based. The following applies: for EC50: read-out: HepG2 EC50.
The subject of assay [2] is acetyl-histone H4 in 3D7 parasite culture. In words: Immunoblot of histone H4 hyperacetylation. The assay is classed as cell-based, Plasmodium falciparum. The following applies: 3D7 trophozoites, 5× EC50, 4 h, versus DMSO. Background: Immunoblotting shows a protein as a band on a membrane.
In another assay the target is T1, recombinant PfHDAC1 (Plasmodium falciparum, UniProt Q7K6A1).
T1 sequence (Q7K6A1 1-449): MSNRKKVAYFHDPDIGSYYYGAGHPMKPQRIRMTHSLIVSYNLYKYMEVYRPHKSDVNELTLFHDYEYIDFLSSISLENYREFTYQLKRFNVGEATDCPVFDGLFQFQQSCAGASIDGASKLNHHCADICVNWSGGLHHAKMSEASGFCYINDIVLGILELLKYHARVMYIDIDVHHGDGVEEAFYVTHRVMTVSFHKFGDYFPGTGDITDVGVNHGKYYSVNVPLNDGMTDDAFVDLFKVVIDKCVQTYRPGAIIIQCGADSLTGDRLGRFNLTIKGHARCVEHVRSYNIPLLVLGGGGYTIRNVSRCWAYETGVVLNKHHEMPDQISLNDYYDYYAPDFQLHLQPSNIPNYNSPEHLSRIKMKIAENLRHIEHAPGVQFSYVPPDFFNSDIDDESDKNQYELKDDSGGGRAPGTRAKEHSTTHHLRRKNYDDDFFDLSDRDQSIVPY
The assay is described as follows: biochemical.

The subject of another assay is P. falciparum 3D7. The following applies: read-out: P. falciparum 3D7 EC50; literature values; cited from earlier work.
For assay [3], the system named is histone H4 acetylation in Plasmodium culture. The assay is described as follows: Immunofluorescence assay with anti-acetyl histone H4. The class given is cell-based, Plasmodium falciparum. The following applies: synchronous cultures, 5x EC50.
Assay [4] relates to synchronous Dd2 parasites. The assay is described as follows: Stage specific inhibition assay. The assay is classed as cell-based, Plasmodium falciparum. The following applies: 5 × EC50, synchronous Dd2. An outline of the steps: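 Stage development assessed by Giemsa smears at every condition and time point, plus flow cytometry. Flow samples fixed in 4% paraformaldehyde for 30 min at 37°C, washed 3x in PBS, held at 4°C, then resuspended in 0.25% Triton X-100 and shaken at 500 RPM for 10 min. Parasites gated against an uninfected RBC control; treated-culture histograms overlaid on vehicle-treated culture.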

In assay [5] the test system is asynchronous P. falciparum Dd2 parasites. In words: Rate of killing assay with compound wash-off. The assay is classed as cell-based, Plasmodium falciparum. The following applies: 10 × EC50, exposure 24 or 48 h, then wash-off.
[6] abbreviates: 48 h treatment, MTS, mean of triplicate ± SE/SEM.
Setting [7] is: read-out: PfHDAC1 IC50, recombinant enzyme, 2 h at 37°C, mean of duplicate ± SEM.

Where two headings read alike, the source gives them in different places. Non-standard residues stand in square brackets, D forms with d. Residues, ends and D or L forms follow the SMILES beside them. ξ: configuration not given here. Aoe = N[C@@H](CCCCCC(=O)[C@@H]1CO1)C(=O)O; Aoe(9ξ) = N[C@@H](CCCCCC(=O)C1CO1)C(=O)O; Pip = O=C(O)[C@@H]1CCCCN1

In the case of `CC1(C)NC(=O)[C@H](CCCCCC(=O)[C@H]2CO2)NC(=O)[C@H]2CCCN2C(=O)[C@H](Cc2ccccc2)NC1=O` [Compound 1, chlamydocin], the EC50 – broadly, the concentration at which the effect is half-maximal – was determined as 31 ± 7 nM in the assay with P. falciparum strain Dd2 (Plasmodium falciparum, DD2, 72 h, read-out: Dd2 EC50) and 530 ± 7 nM in assay [1] (Homo sapiens, HepG2, 48 h). In addition, in assay [1] (HepG2 EC50 / average of Dd2 EC50 and 3D7 EC50), the “Selectivity Index (SI)” value is 17.

For the compound `C[C@@H]1NC(=O)[C@H](CCCCCC(=O)[C@@H]2CO2)NC(=O)[C@H]2CCCN2C(=O)[C@H](Cc2ccccc2)NC1=O` [Compound 2, 1-alaninechlamydocin] (cyclo(AF[dP][Aoe])), the EC50 in assay [1] (setting [6]) amounted to 38 ± 6 nM. Moreover, the “histone H4 acetylation (Western blot)” value in assay [2] was “hyperacetylation”.

For the compound `CC(C)C[C@@H]1NC(=O)[C@@H](Cc2ccccc2)NC(=O)[C@H](CCCCCC(=O)C2CO2)NC(=O)[C@@H]2CCCCN2C1=O` (some centres unmarked) [Compound 11, WF-3161] (cyclo(L[Pip][Aoe(9ξ)][dF])), the EC50 in assay [1] (setting [6]) is 22000 ± 900 nM. Besides, the IC50 (usually the concentration that inhibits the measured activity by half) at recombinant PfHDAC1 (setting [7]) stood at 2 ± 2 nM.

With `C[C@@H]1NC(=O)[C@H]2CCCN2C(=O)[C@H](CCCCCC(=O)[C@@H]2CO2)NC(=O)[C@@H](C)NC1=O` [HC toxin], the EC50 with P. falciparum 3D7 was 29 ± 2 nM.

As to `O=C(CCCCCCC(=O)Nc1ccccc1)NO` [SAHA, suberanilohydroxamic acid], on recombinant PfHDAC1, the IC50 was found to be 92 ± 20 nM. The “histone H4 acetylation (Western blot)” value in assay [2] was “hyperacetylation”. In addition, in assay [3], the “histone H4 acetylation (immunofluorescence)” value is recorded as “noticeable increase in histone H4 acetylation”. In addition, in assay [4], the “effect of treatment at 6 HPI” value is on record as “resemble late trophozoite” and the “effect of treatment at 42 HPI” value is recorded as “partially inhibited at schizogony”.

On to Deoxy-WF 20782B [Compound 5], for which the “fold increase in EC50 compared with epoxide or alcohol R1 analogs” value in the assay on P. falciparum strain Dd2 (ethyl analog versus analogs with epoxide or alcohol at R1) is listed as 2–6 fold. Besides, in assay [1] (setting [6]), the EC50 amounted to 880 ± 50 nM.

For the compound FR235222 [Compound 3], in assay [1] (setting [6]), the EC50 was 260 ± 60 nM. In assay [5], the killing profile entry was “plasmodistatic”.

As for NA 1309 [Compound 7], the EC50 in assay [1] (setting [6]) is greater than 25000 nM. Also, the IC50 on recombinant PfHDAC1 (setting [7]) was 6300 ± 800 nM.

In the case of WF 27082F [Compound 4], the EC50 in assay [1] (setting [6]) worked out at 150 ± 40 nM.
